sEH activator – soluble epoxide hydrolase activators, primary screen, biochemical, human sEH; purified human sEH enzymatic activity, activator screen; AID 717, 2007; actives 0.04% (n = 91,000); activation, % at 2 µM; in the data active means activation above about 37%
Target sequence (P34913 whole entry, looked up): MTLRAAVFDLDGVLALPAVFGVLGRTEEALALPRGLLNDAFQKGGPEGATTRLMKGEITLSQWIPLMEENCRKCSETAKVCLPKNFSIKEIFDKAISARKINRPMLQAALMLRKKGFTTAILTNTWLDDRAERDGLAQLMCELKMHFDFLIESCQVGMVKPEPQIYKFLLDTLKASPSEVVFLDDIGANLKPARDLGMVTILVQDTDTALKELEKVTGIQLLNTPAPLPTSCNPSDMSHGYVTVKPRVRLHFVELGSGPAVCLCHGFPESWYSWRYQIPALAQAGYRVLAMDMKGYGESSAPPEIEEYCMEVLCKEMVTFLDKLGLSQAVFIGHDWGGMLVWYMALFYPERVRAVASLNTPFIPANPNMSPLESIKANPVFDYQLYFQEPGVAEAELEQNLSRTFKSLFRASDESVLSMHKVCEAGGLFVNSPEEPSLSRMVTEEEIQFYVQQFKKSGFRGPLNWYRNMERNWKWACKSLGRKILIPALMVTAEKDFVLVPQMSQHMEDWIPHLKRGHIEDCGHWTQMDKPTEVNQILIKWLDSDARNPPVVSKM
Measles CPE – compounds protecting cells from measles virus cytopathic effect, primary screen, measles RdRp inhibitor project, single point, MLSMR library, absorbance; Measles virus-infected cells, CPE protection; protection (pct of control), % at 4 µM; actives 1.5% (n = 140,000); AID 841, 2007; in the data active means protection mostly above about 24%, no sharp cut-off; inactive means mostly below about 26%
sdo1 growth – growth rescue of sdo1-depleted yeast, primary screen, S. cerevisiae, bone marrow failure model. S. cerevisiae sdo1-depleted JHY4D growth rescue, OD600 30 h; active compounds read high; pdr5 snq2 efflux-pump mutant strain. z-score at 10 µM. actives 0.21% (n = 140,000);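 active means z-score above 3 at both the 24 hr and the 30 hr optical density reads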;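 further: z-score against mean and SD of all compound wells on the same plate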
Yeast lifespan up – compounds extending yeast replicative lifespan, primary screen, S. cerevisiae, OD615. S. cerevisiae growth with nicotinamide; deaD strain in restrictive glucose medium. inhibition of the nicotinamide effect, % at 10 µM. actives 0.68% (n = 130,000). AID 775, 2007;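 active means inhibition above a set limit, placed 3 SD over the median of all compounds, cut at about 26% in these data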;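 further: 0% = nicotinamide-treated wells and 100% = cells grown without nicotinamide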
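Measured by: optical density (absorbance) at 615 nm; System: modified budding yeast, DeaD strain; Medium: restrictive CSMM-D dextrose medium; Timing: 4 h preincubation then 48 h treatment at 30 °C.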
BB579 growth dn – growth inhibitors of yeast BB579 in restrictive medium, primary screen, yeast lifespan-shortening project, S. cerevisiae. OD615, 48 h. actives 0.51% (n = 140,000). inhibition, % at 10 µM;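 active means inhibition above a set limit, 3 SD over the mean compound inhibition, cut at about 44% in these data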
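Detection: OD615 turbidity measurement; Material: Saccharomyces cerevisiae DeaD strain BB579, replicative lifespan model yeast; Timing: 48 h exposure, 30 °C; Doses: single 10 µM dose; Medium: CSMM-D restrictive synthetic medium containing dextrose (glucose); Controls: amphotericin B at 10 µg/mL as positive control.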
sEH inh – soluble epoxide hydrolase inhibitors, primary screen, biochemical, human sEH. AID 707, 2007. inhibition, % at 2 µM. recombinant human sEH enzymatic activity assay. actives 0.34% (n = 91,000). Bifunctional epoxide hydrolase 2 (Homo sapiens), P34913; in the data active means inhibition above about 80%
Numbers without * were called inactive; / = no result shown. Shown are actives, neighbours in structure and some others; about 3% of the full set was active somewhere.

SMILES | sEH activator | Measles CPE | sdo1 growth | Yeast lifespan up | BB579 growth dn | sEH inh
Cc1nn2c(c1-c1ccc(Cl)cc1)N=C(c1ccco1)CC2c1ccccc1 (stereo not drawn) | 7.2 | 6.5 | -1.52 | -19.0 | -53.9 | -8.4
O=C(NCC(c1cccs1)N1CCOCC1)c1ccc(Br)o1 (stereo not drawn) | -11.7 | 2.3 | 0.61 | -4.3 | -38.0 | 10.0
COc1ccnc(Oc2ccc(F)cc2)c1C(=O)N/C=N/OCc1ccc(F)cc1Cl | 14.7 | 14.9 | -0.1 | -19.1 | -8.8 | -12.7
CS(=O)(=O)N1CCCC(C(=O)N2CCc3ccccc3C2)C1 (stereo not drawn) | 1.7 | 6.2 | 1 | -32.6 | -29.7 | -3.0
Cc1cc(C)n(-c2cc(N3CCN(C(=O)c4cccc(F)c4)CC3)ccc2[N+](=O)[O-])n1 | / | 11.5 | 1.45 | -4.7 | -18.5 | /
CCc1ccc(NC(=O)N(CCOC)C2CCN(C(C)=O)CC2)cc1 | 4.1 | 64.8* | -0.93 | -8.7 | 19.6 | -5.3
CCCCOc1ccc(-c2ncc(Cl)cn2)cc1 | -0.5 | 5.0 | 0.24 | -7.0 | -1.8 | 0.0
CCCCCCOC(=O)Sc1nc2ccccc2o1 | 2.0 | 9.0 | -2.04 | -26.3 | 81.0* | -0.6
Oc1c(N=Nc2ccccn2)ccc2ccccc12 | 11.5 | 2.6 | -0.03 | -11.5 | 95.9* | -7.0
CCOc1ccc(NC(=NCc2ccc3c(c2)OCO3)SC2CC(=O)N(c3ccc(C(=O)O)cc3)C2=O)cc1 (stereo not drawn) | / | 12.3 | 0.48 | 3.9 | -55.2 | /
Cc1ccc(NC(=O)C2C(=O)N(C)c3ccccc32)cc1 (stereo not drawn) | / | 7.6 | 1.03 | 27.9* | -23.0 | /
CCOC(=O)Nc1cc(C(=O)OC)ccc1C | 5.5 | 32.6* | 0.94 | -8.6 | -42.8 | -7.4
COC(=O)c1ccc(Cl)c(NC(=O)CN2CCN(C)CC2)c1 | 34.1 | 10.0 | 0.32 | -6.2 | 11.8 | -35.9
Oc1ccc(N=Nc2c(O)ccc3ccccc23)cc1 | -4.8 | 8.8 | -2.28 | -5.8 | -31.6 | 4.9
CC(C)(C)n1nc(-c2ccc(Cl)cc2)c2c(N)ncnc21 | 9.7 | 5.2 | -2.64 | -17.9 | 82.6* | -12.0
O=C(CSc1nc2ccccc2o1)Nc1ccc(Cl)cc1 | 1.5 | 26.4* | 0.97 | -10.1 | -15.6 | -2.5
CC1Cc2cc(-c3csc(NC(=O)Cc4cccs4)n3)ccc2N1S(C)(=O)=O (stereo not drawn) | -7.1 | 101.6* | -0.82 | 6.3 | -16.9 | 7.8
COc1ccc(C(C(=O)NC(C)(C)C)N(CC2CCCO2)C(=O)CCC(=O)Nc2cc(C)on2)cc1 (stereo not drawn) | -4.8 | 4.2 | -0.2 | -22.6 | -18.3 | 5.6
O=C1c2ccccc2C(=O)N1CCCN1CCN(CCCN2C(=O)c3ccccc3C2=O)CC1 | -1.1 | / | / | / | / | 4.3
COc1cc(/C=N/Nc2ncnc3sc4c(c23)CCC4)ccc1O | / | 23.2 | -0.91 | -2.9 | -17.1 | /
CC(C)(C)N=Cc1cc(-c2ccccc2)sc1O | -8.4 | 40.7* | 0.54 | -6.2 | 6.9 | 10.3
CCCCn1c(NCc2ccccc2NS(=O)(=O)c2ccc(C)cc2)nc2ccccc21 | -2.4 | 4.4 | -0.87 | -12.7 | -24.0 | 2.1
Cc1ccc(Cl)cc1N1CCN(Cc2nc3ccsc3c(=O)[nH]2)CC1 | 2.5 | 5.1 | -0.99 | -23.4 | -77.7 | -1.7
COc1ccccc1OCCN1CSC(=S)N(C)C1 | / | 34.5* | -1.98 | 14.4 | 52.5* | /
CCCCc1ccc(NC(=S)Nc2ccc(Nc3ccc(OC)cc3)cc2)cc1 | / | 5.7 | -1.35 | -5.2 | 55.5* | /
SMILES | sEH activator | Measles CPE | sdo1 growth | Yeast lifespan up | BB579 growth dn | sEH inh
COC(=O)c1nc2cc(C)ccn2c1F | / | 13.7 | -0.02 | -7.1 | -2.4 | /
COC(=O)c1cc(NC(=O)CC2NC3CCCCC3NC2=O)cc(C(=O)OC)c1 (stereo not drawn) | -5.7 | 24.6 | 0.65 | -11.8 | 16.5 | 8.8
Cc1cc(C)n2nc(C(=O)NCc3ccccc3)nc2n1 | -2.3 | 6.3 | 0.31 | -9.5 | 4.6 | 5.8
CC(C(N)=O)N1C(=O)c2cccc3cccc1c23 (stereo not drawn) | -2.2 | 8.3 | 1.58 | -11.3 | -32.2 | 2.5
COc1ccc(C(=O)Nn2c(SCC(=O)c3ccc(Cl)cc3)nc3ccccc3c2=O)cc1 | 9.4 | 83.6* | 0.13 | -8.8 | -58.8 | -11.1
CCOc1ccc(C(=O)NCC(=O)OC2CCOC2=O)cc1OCC (stereo not drawn) | 10.3 | 42.5* | -0.22 | -0.9 | -48.3 | -11.3
COc1cccc(OC)c1C(=O)Nc1cccc(C(C)=O)c1 | -0.9 | 3.0 | -1.22 | / | -31.4 | 0.5
O=C(O)COc1ccc(=O)n(-c2ccccc2)n1 | -4.1 | 9.4 | -1.25 | -6.5 | 3.2 | 5.5
Cc1n[nH]c(=O)n1-c1cccc(C(F)(F)F)c1 | 10.3 | 10.8 | -0.45 | 74.8* | -10.5 | -9.2
COc1cccc(/C=C2\N=C3CCCCCN3C2=O)c1 | 5.4 | 36.2* | -0.76 | -17.2 | -38.8 | -8.6
COc1cccc(-c2nnc(SCC(N)=O)n2-c2ccc(Cl)cc2)c1 | -15.4 | 56.7* | 0.17 | -2.1 | -3.5 | 17.1
CCOC(=O)c1c(NC(=O)CSc2ncccn2)sc2c1CCN(Cc1ccccc1)C2 | / | 10.2 | -0.42 | -0.2 | -28.6 | /
CCOC(=O)Nc1ccc2c(c1)N(C(=O)OC)c1ccccc1CC2 | 41.0* | 13.5 | -1.66 | -10.0 | -21.1 | -44.2
COc1ccc(CNC(=O)C2CCC(CNS(=O)(=O)c3cccc4nsnc34)CC2)cc1 (stereo not drawn) | -95.3 | 19.5 | 0.55 | -6.9 | -23.3 | 95.2*
CC1(C)NC(=O)N(CC(O)COc2ccccc2C(=O)N2CCCCC2)C1=O (stereo not drawn) | -1.6 | 44.3* | 0.95 | -12.5 | 5.0 | 2.0
O=C(COC(=O)c1n[nH]c2ccccc12)Nc1ccc(S(=O)(=O)N2CCCC2)cc1 | -29.7 | 70.6* | 0 | -11.5 | -40.8 | 29.3
CCOC(=O)N1CCC(N(CCOC)C(=O)Nc2ccc(CC)cc2)CC1 | / | 8.2 | -0.05 | -9.1 | 14.3 | /
O=S(=O)(NCCc1ccccc1)c1ccc(Cl)nc1 | / | 5.7 | -0.12 | 4.5 | -20.5 | /
CCOC(=O)c1sc(-c2ccccc2)cc1N | 25.7 | 7.5 | -0.49 | -10.7 | -17.1 | -25.7
COc1cccc2cc(C(=O)N3CCCCC3C)c(=O)oc12 (stereo not drawn) | 8.6 | 2.6 | 0.14 | / | -18.7 | -6.0
CCOC(=O)c1cnn(-c2ccccc2)c1-n1cccc1C(=O)C(=O)Nc1ccccc1 | -11.3 | 10.8 | -1.67 | -1.8 | -27.6 | 9.1
COC(=O)/C(=C/Nc1ccccc1)[N+](=O)[O-] | 4.2 | 8.1 | 2.51 | -6.2 | -42.5 | -2.2
O=C(COc1ccc(Br)cc1)N1CCN(c2ccccc2)CC1 | 13.6 | 35.4* | -0.41 | -10.0 | -25.6 | -10.9
CCOCN(C(=O)Cn1c(CO)nc2ccccc21)c1c(C)cccc1CC | -4.9 | 34.6* | -0.31 | -3.1 | -19.3 | 5.5
